# According to ChEMBL document CHEMBL4041519, “Design, synthesis and SAR analysis of potent BACE1 inhibitors: Possible lead drug candidates for Alzheimer's disease” (Eur J Med Chem, 2017):
# How the values were obtained:
# Beta-secretase 1 [1] = molecular target: T1, Beta-secretase 1 (Homo sapiens, UniProt P56817); assay: Inhibition of recombinant human BACE1 (1 to 460 residues) expressed in baculovirus infected insect cells using rhodamine-EVNLDAEFK peptide as substrate measured after 60 mins by FRET assay
# T1 sequence (P56817 whole entry, the tested form may be a part): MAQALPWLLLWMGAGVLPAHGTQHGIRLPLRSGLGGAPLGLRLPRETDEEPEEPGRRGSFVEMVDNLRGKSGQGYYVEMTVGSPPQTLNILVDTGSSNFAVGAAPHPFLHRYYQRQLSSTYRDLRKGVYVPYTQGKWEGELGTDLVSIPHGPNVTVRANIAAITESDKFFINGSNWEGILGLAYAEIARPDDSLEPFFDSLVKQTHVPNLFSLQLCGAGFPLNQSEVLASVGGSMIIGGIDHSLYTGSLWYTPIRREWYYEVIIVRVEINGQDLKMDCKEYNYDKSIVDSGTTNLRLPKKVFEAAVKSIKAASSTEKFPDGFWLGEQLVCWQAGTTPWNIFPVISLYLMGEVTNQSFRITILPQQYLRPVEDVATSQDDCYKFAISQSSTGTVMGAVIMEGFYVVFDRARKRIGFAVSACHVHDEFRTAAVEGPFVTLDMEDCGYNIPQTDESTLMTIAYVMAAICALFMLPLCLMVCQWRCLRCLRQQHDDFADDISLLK
# Method in brief: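 Enzyme 1 U/mL in 50 mM sodium acetate pH 4.5 with 750 nM substrate (Swedish-mutant peptide, KM 20 µM); screening at 30, 10, 3, 1 and 0.3 µM, 3.3% DMSO final. Incubated in the dark at 25 °C, stopped with 2.5 M sodium acetate; fluorescence ex 545/em 585 nm. IC50 from nonlinear fit of RFU/h versus log concentration; mean of 3 experiments.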
# Beta-secretase 1 [2] = molecular target: T1, Beta-secretase 1; assay: Inhibition of BACE1 in human H4 cells expressing human APP K595N/M596L double mutant assessed as decrease in amyloid beta 42 and amyloid beta 40 level after overnight incubation by ELISA method; assay type: cell-based; conditions: for inhibition: concentration not given here
# Method in brief: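 H4 neuroglioma cells seeded 2x10^5 per well, grown 24 h (5% CO2, humidified), then exposed overnight to increasing compound concentrations; 1% DMSO negative control, R-flurbiprofen positive control. Supernatant Aβ42 and Aβ40 captured with biotinylated 4G8 plus C-terminal-specific rabbit antibodies, streptavidin magnetic beads, electrochemiluminescence readout. EC50 = concentration halving Aβ production; mean of ≥3 experiments ± SD.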
SMILES,IC50 (Beta-secretase 1 [1]),EC50 (Beta-secretase 1 [2]),inhibition (Beta-secretase 1 [2])
Fc1ccc2nc(-c3cccc(-c4cnc(-c5c[nH]c6cc(OC(F)(F)F)ccc56)[nH]4)c3)[nH]c2c1,120 nM,290 nM,87%
O=C(Nc1cccc(-c2cnc(-c3c[nH]c4ccccc34)[nH]2)c1)c1cccnc1,220 nM,480 nM,75%
O=C(Nc1cccc(-c2cnc(-c3c[nH]c4cc(F)ccc34)[nH]2)c1)c1cccnc1,130 nM,410 nM,82%
Fc1ccc(-c2cnc(-c3cccc(-c4cnc(-c5c[nH]c6cc(OC(F)(F)F)ccc56)[nH]4)c3)[nH]2)cc1,180 nM,670 nM,77%
O=C(Nc1ccncc1)c1cccc(-c2cnc(-c3c[nH]c4ccccc34)[nH]2)c1,660 nM,590 nM,70%
O=C(Nc1ccccc1)c1cccc(-c2cnc(-c3c[nH]c4ccccc34)[nH]2)c1,110 nM,1210 nM,64%
Fc1ccc(-c2cnc(-c3cccc(-c4cnc(-c5c[nH]c6cc(F)ccc56)[nH]4)c3)[nH]2)cc1,75 nM,810 nM,86%
O=C(Nc1ccc(F)cc1)c1cccc(-c2cnc(-c3c[nH]c4ccccc34)[nH]2)c1,98 nM,1330 nM,69%
O=C(Nc1cccnc1)c1cccc(-c2cnc(-c3c[nH]c4ccccc34)[nH]2)c1,310 nM,880 nM,42%
Fc1ccc2nc(-c3cccc(-c4cnc(-c5c[nH]c6cc(F)ccc56)[nH]4)c3)[nH]c2c1,85 nM,350 nM,90%
